# How the values were obtained:
# ABHD6 [1] = molecular target: T1, ABHD6 (Mus musculus, UniProt Q8R2Y0); assay: In vitro competitive ABPP with FP-Rh in mouse brain proteome; type: biochemical; conditions: for relative ABHD6 inhibitory potency: JW842 vs JW843, JW651 vs JW814, MJN110 vs all carbamates
# T1 sequence (Q8R2Y0 1-336): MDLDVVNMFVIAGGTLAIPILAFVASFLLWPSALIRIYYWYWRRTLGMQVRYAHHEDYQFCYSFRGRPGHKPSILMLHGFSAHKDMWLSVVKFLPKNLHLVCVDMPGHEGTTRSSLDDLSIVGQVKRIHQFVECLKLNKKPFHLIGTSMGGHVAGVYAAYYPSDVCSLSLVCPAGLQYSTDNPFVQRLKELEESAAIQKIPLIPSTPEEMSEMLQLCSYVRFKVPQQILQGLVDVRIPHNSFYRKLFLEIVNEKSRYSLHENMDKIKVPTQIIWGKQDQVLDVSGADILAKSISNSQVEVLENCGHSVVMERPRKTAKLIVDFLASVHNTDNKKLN
# Method in brief: (§1)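 Mouse brain membrane proteome (1.0 mg/mL) was preincubated with DMSO or test compound (1–100,000 nM) for 30 min at 37 °C. FP-Rh (50 μM stock in DMSO) was added for another 30 min at room temperature, and reactions were quenched with SDS loading buffer. After SDS-PAGE, MAGL, ABHD6 and FAAH activities were quantified from in-gel fluorescent band intensities, from which IC50 values were calculated.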
# MAGL [2] = molecular target: T2, MAGL (Mus musculus, UniProt O35678); assay: as above; type: biochemical; conditions: JW842 vs JW843, JW651 vs JW814; MJN110 vs all carbamates
# T2 sequence (O35678 1-303): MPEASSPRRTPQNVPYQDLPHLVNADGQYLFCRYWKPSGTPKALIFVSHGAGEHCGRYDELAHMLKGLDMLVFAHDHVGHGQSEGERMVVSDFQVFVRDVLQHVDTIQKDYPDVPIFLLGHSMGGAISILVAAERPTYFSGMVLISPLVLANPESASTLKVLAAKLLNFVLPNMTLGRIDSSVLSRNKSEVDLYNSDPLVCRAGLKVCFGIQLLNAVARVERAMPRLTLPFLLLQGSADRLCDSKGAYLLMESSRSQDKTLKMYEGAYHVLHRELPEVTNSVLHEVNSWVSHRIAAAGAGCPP
# Method in brief: as §1
# [3] = system: other brain serine hydrolases; assay: In vitro competitive ABPP with FP-Rh, off-target profile; type: biochemical, mouse
# Method in brief: as §1
# FAAH [4] = molecular target: T3, FAAH (Mus musculus, UniProt O08914); assay: In vitro CC-ABPP of mouse brain proteomes; type: biochemical
# T3 sequence (O08914 1-579): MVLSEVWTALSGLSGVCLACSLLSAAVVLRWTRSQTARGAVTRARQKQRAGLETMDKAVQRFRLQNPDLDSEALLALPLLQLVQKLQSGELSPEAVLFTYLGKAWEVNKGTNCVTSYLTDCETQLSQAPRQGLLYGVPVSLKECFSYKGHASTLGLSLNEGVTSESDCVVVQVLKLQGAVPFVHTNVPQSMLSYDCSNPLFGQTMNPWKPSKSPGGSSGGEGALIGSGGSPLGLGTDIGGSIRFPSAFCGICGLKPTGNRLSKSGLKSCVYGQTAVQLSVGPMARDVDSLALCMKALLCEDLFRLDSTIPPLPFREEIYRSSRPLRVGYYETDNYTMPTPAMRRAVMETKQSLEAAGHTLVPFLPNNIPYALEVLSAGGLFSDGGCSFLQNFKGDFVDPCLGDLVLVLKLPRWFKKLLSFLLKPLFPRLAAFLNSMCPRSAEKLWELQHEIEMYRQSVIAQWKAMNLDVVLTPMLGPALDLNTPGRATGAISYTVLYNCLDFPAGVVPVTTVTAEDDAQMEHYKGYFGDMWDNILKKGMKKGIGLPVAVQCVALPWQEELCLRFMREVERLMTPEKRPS
# Method in brief: (§2)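 Brain membrane proteome from naïve mice (1.0 mg/mL) was treated with varying concentrations of alkyne carbamate probe for 30 min at 37 °C. A premixed click mixture was added immediately: CuSO4 (50 mM stock), TBTA (1.7 mM stock), freshly prepared TCEP (50 mM stock) and Rh-N3 (1.25 mM stock). Reactions ran 1 h at room temperature, were diluted with SDS loading buffer, and were read by SDS-PAGE in-gel fluorescence.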
# MAGL [5] = assay: In vivo competitive ABPP of brain proteomes from treated mice; design: species or system mouse
# Method in brief: (§3)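 C57Bl/6J mice received test compound by oral gavage in PEG300 (1.0–40 mg•kg-1). At 4 h they were anesthetized with isoflurane, killed by cervical dislocation, and tissues were flash-frozen. Brain membrane proteomes were labeled with FP-Rh for 30 min at room temperature, quenched in reducing SDS loading buffer, separated on 10% SDS-PAGE and scanned for in-gel fluorescence.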
# carboxylesterases (CESs) = assay: In vivo CC-ABPP of liver proteomes; design: species or system mouse; conditions: oral, 1-40 mg•kg^–1, 4 h
# Method in brief: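 Mice received oral alkyne carbamate probe in PEG300 (1–40 mg•kg-1) for 4 h before livers were harvested and flash-frozen. Liver membrane proteome, with the soluble fraction removed, was diluted to 1.0 mg/mL. It was clicked to Rh-N3 with premixed CuSO4, TBTA and fresh TCEP for 1 h at room temperature, then diluted in SDS loading buffer and resolved by SDS-PAGE for in-gel fluorescence.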
# FAAH [6] = molecular target: T3, FAAH; assay: In vitro competitive ABPP with FP-Rh in mouse brain proteome; type: biochemical; conditions: 30 min, 37 °C
# Method in brief: as §1
# FAAH [7] = molecular target: T3, FAAH; assay: In vivo competitive ABPP of brain proteomes from treated mice; conditions: oral, 4 h
# Method in brief: as §3
# brain serine hydrolases = assay: In vivo competitive ABPP of brain proteomes, off-target profile; design: species or system mouse; conditions: oral, 1-40 mg•kg^–1, 4 h
# Method in brief: as §3
# MAGL [8] = assay: In vitro click chemistry; type: biochemical, mouse; conditions: CC-ABPP with Rh-N3, 30 min, 37 °C
# Method in brief: as §2
# mouse brain proteome [9] = assay: In vivo CC-ABPP of brain proteomes, off-target labeling; conditions: entire tested dose range 1-40 mg•kg^–1 p.o.
# mouse brain proteome [10] = assay: In vitro CC-ABPP, background proteome reactivity; type: biochemical
# Method in brief: as §2
# MAGL [11] = molecular target: T2, MAGL; assay: In vivo competitive ABPP of liver proteomes; conditions: oral, 1-40 mg•kg^–1, 4 h
# Method in brief: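 Mice were gavaged orally with test compound in PEG300 (1.0–40 mg•kg-1). After 4 h, animals were killed under isoflurane and livers flash-frozen. Liver membrane proteomes were labeled with FP-Rh for 30 min at room temperature, quenched with reducing SDS loading buffer, resolved on 10% SDS-PAGE and read by in-gel fluorescence scanning.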
# [12] = system: brain lipid levels (2-AG, AA, AEA); assay: Brain lipid levels in treated mice; type: in vivo, mouse; conditions: JW651-treated mice, p.o., 4 h
# Method in brief: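 C57Bl/6J mice were dosed by oral gavage in PEG300 (1.0–40 mg•kg-1). After 4 h they were anesthetized with isoflurane and killed by cervical dislocation. Brains were harvested and flash-frozen in liquid N2. Lipids were measured by LC/MS against commercial standards.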
# ABHD6 [13] = molecular target: T1, ABHD6; assay: In vivo competitive ABPP of brain proteomes from treated mice; conditions: 40 mg•kg^-1 p.o., 4 h
# Method in brief: as §3
compound,measurement,setting,value
O=C(ON1C(=O)CCC1=O)N1CCN(C(c2ccc(Cl)cc2)c2ccc(Cl)cc2)CC1 [MJN110],relative ABHD6 inhibitory potency,ABHD6 [1],highest
same,relative MAGL inhibitory potency,MAGL [2],highest
same,other off-targets observed,[3]; below 100 μM,LYPLA1/2 being the only other off-targets
C#Cc1ccc(C(c2ccc(Cl)cc2)N2CCN(C(=O)Oc3ccc([N+](=O)[O-])cc3)CC2)cc1 (stereo not shown) [JW842yne],cross-reactivity with FAAH,FAAH [4],some cross-reactivity
same,relative activity on MAGL in the brain in vivo,"MAGL [5]; oral, 1-40 mg•kg^–1, 4 h, vs JW651yne and MJN110yne",less active
same,CES labeling in liver,carboxylesterases (CESs),strongest CES labeling profile
same,change in inhibitory activity against FAAH on exchange of chloro for alkyne,FAAH [6],slight increase
same,dose producing strong inhibition of FAAH in brain,FAAH [7],≥ 10 mg•kg^–1
C#Cc1ccc(C(c2ccc(Cl)cc2)N2CCN(C(=O)ON3C(=O)CCC3=O)CC2)cc1 (stereo not shown) [MJN110yne],lowest dose substantially inhibiting MAGL in the brain,"MAGL [5]; oral, 1-40 mg•kg^–1, 4 h",5.0 mg•kg^–1
same,only detectable off-target activity in brain in vivo,brain serine hydrolases,ABHD6
same,lowest probe concentration detecting MAGL reactivity,MAGL [8],10 nM
same,broader background proteome labeling in vivo,mouse brain proteome [9],did not reveal broader background proteome labeling
same,probe concentration at which background proteome reactivity became apparent,"mouse brain proteome [10]; CC-ABPP with Rh-N3, more dramatic at 100 μM",10 µM
same,degree of background proteome reactivity,"mouse brain proteome [10]; CC-ABPP, concentrations up to 100 μM",highest degree of background proteome reactivity
same,inactivation of MAGL in liver,MAGL [11],potent inactivation
O=C(OC(C(F)(F)F)C(F)(F)F)N1CCN(C(c2ccc(Cl)cc2)c2ccc(Cl)cc2)CC1 [JW651],lowest dose giving near complete / complete inhibition of MAGL in brain,"MAGL [5]; C57Bl/6J mice, oral gavage 1.0 to 40 mg•kg^-1, 4 h",5 mg/kg
same,brain levels of N-arachidonoylethanolamide (AEA),[12],unaffected
same,brain levels of arachidonic acid (AA),[12],concomitant reductions
same,elevation of brain levels of 2-AG,[12],10 fold
same,blockade of ABHD6,ABHD6 [1]; at 10 μM,partial blockade
same,cross-reactivity with other brain serine hydrolases off-targets,[3]; up to 10 μM,did not exhibit cross-reactivity
same,detectable off-targets,"[3]; up to 100 μM JW651, membrane fraction of mouse brain proteome",ABHD6 being the only detectable off-target
same,inhibition of ABHD6 in brain,ABHD6 [13],partial inhibition
O=C(Oc1ccc([N+](=O)[O-])cc1)N1CCN(C(c2ccc(Cl)cc2)c2ccc(Cl)cc2)CC1 [JW842],relative ABHD6 inhibitory potency,ABHD6 [1],much greater potency
same,relative MAGL inhibitory potency,MAGL [2],much greater potency
